{"source": "ChEMBL document CHEMBL1139226", "about": "“Partial retro-inverso, retro, and inverso modifications of hydrazide linked bifunctional peptides for opioid and cholecystokinin (CCK) receptors” (J Med Chem, 2007)", "key": {"[1]": {"target": "T1, Cholecystokinin receptor type A (Homo sapiens, UniProt P32238)", "T1 sequence (P32238 whole entry)": "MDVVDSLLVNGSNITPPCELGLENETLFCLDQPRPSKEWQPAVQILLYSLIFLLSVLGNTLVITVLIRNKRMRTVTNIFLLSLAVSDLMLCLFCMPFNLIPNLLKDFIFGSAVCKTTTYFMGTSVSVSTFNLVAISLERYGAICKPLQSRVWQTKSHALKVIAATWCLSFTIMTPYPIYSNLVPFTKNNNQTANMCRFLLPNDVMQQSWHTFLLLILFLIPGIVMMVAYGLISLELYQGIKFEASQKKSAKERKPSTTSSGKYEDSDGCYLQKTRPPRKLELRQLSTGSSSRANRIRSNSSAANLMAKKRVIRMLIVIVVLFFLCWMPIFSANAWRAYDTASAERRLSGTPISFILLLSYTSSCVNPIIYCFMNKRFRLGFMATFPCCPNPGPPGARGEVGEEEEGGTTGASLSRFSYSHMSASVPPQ", "test": "Displacement of [125I]CCK8-SO3 from human CCK1 receptor expressed in HEK293 cells", "type": "cell-based"}, "[2]": {"target": "T2, Gastrin/cholecystokinin type B receptor (Homo sapiens, UniProt P32239)", "T2 sequence (P32239 whole entry)": "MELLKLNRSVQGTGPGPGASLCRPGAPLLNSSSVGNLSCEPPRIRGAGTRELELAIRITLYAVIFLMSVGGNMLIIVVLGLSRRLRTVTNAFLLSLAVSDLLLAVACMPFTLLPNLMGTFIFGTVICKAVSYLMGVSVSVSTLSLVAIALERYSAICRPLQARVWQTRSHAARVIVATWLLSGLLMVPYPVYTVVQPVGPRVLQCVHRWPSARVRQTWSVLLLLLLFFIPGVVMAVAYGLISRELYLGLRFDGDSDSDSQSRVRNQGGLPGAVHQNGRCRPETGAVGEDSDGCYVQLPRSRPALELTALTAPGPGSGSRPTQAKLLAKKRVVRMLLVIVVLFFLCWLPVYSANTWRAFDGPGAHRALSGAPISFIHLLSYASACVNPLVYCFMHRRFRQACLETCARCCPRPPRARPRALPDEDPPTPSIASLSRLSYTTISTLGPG", "test": "Displacement of [125I]CCK8-SO3 from human CCK2 receptor expressed in HEK293 cells", "type": "cell-based"}, "[3]": {"target": "T3, Delta-type opioid receptor (Homo sapiens, UniProt P41143)", "T3 sequence (P41143 whole entry)": "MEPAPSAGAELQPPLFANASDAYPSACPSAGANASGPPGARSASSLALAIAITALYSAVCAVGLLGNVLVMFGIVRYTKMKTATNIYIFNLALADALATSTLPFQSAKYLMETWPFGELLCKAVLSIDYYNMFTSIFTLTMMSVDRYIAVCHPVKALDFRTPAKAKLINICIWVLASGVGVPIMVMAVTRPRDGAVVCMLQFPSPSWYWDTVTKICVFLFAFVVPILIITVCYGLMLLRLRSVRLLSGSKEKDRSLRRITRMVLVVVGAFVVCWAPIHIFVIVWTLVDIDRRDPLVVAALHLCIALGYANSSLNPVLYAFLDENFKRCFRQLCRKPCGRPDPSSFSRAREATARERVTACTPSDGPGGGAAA", "test": "Displacement of [3H]DPDPE from human delta opioid receptor expressed in HN9.10 cells", "type": "cell-based"}, "[4]": {"target": "T4, Mu-type opioid receptor (Rattus norvegicus, UniProt P33535)", "T4 sequence (P33535 whole entry)": "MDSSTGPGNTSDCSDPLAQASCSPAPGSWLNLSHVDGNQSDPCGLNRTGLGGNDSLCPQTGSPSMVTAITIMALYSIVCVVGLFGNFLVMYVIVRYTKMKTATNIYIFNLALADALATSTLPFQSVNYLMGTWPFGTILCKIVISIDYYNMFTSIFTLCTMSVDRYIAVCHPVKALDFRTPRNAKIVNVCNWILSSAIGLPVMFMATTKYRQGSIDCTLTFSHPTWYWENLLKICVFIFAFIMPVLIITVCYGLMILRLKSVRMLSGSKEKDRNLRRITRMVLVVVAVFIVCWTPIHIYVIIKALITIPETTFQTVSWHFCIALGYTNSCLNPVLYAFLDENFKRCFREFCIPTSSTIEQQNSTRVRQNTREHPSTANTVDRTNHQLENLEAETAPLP", "test": "Displacement of [3H]DAMGO from rat mu opioid receptor expressed in HN9.10 cells", "type": "cell-based"}, "[5]": {"target": "T3, Delta-type opioid receptor", "test": "Activity at human delta opioid receptor expressed in CHO cells by [35S]GTP-gamma-S binding assay", "type": "functional, cell-based", "settings": "for Log IC50: cho", "procedure,_shortened": "(§1)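 Receptors expressed in CHO cells; agonist-stimulated GTP-γ-S binding reported as net total bound/basal binding × 100. Log EC50 from nonlinear regression of at least two independent experiments.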"}, "[6]": {"target": "Mu-type opioid receptor (Rattus norvegicus) (UniProt P33535)", "sequence (P33535 whole entry)": "as above", "test": "(§2) Activity at rat mu opioid receptor expressed in CHO cells by [35S]GTPgammaS binding assay", "type": "functional, cell-based", "procedure,_shortened": "as §1"}, "[7]": {"target": "T4, Mu-type opioid receptor", "test": "as §2", "type": "functional, cell-based", "procedure,_shortened": "as §1"}, "[8]": {"target": "Delta-type opioid receptor (Mus musculus, UniProt P32300)", "sequence (P32300 whole entry)": "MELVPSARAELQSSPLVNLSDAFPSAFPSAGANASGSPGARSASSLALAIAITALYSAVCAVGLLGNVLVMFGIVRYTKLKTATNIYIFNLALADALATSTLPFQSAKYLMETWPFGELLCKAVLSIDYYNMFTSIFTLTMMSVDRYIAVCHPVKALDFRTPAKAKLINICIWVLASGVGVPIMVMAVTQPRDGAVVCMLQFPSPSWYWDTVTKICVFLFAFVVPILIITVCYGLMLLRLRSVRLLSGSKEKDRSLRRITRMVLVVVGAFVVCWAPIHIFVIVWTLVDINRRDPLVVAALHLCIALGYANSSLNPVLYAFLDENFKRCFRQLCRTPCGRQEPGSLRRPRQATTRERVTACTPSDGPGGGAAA", "test": "Activity at delta opioid receptor in ICR mouse by MVD assay", "type": "functional, tissue-based", "procedure,_shortened": "(§3)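 Electrically stimulated isolated tissue; value is concentration giving 50% inhibition of muscle contraction.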"}, "[9]": {"target": "Mu-type opioid receptor (Cavia porcellus, UniProt P97266)", "sequence (P97266 whole entry)": "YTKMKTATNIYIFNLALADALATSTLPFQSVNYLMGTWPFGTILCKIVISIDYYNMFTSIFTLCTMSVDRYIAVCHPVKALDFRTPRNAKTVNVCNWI", "test": "Activity at mu opioid receptor assessed as contraction of electrically-stimulated Hartley guinea pig ileum", "type": "functional, tissue-based", "procedure,_shortened": "as §3"}, "[10]": {"target": "T2, Gastrin/cholecystokinin type B receptor", "test": "Activity at human CCK2 receptor expressed in HEK293 cells assessed as level of [3H]inositol produced relative to control", "type": "functional, cell-based"}}, "data": [{"smiles": "CCCC[C@@H](NC(=O)[C@@H](CC(=O)O)NC(=O)[C@@H](Cc1ccccc1)NC(=O)OC(C)(C)C)C(=O)N[C@@H](Cc1cc2ccccc2[nH]1)C(=O)NNC(=O)[C@H](Cc1ccccc1)NC(=O)CNC(=O)[C@@H](C)NC(=O)[C@@H](N)Cc1ccc(O)cc1", "values": [{"measurement": "IC50", "setting": "[1]", "value": 132, "unit": "nM"}, {"measurement": "Ki", "setting": "[1]", "value": 130, "unit": "nM"}, {"measurement": "IC50", "setting": "[2]", "value": 1100, "unit": "nM"}, {"measurement": "Ki", "setting": "[2]", "value": 1100, "unit": "nM"}, {"measurement": "IC50", "setting": "[3]", "value": 9.12, "unit": "nM"}, {"measurement": "Ki", "setting": "[3]", "value": 3.9, "unit": "nM"}, {"measurement": "IC50", "setting": "[4]", "value": 132, "unit": "nM"}, {"measurement": "Ki", "setting": "[4]", "value": 56, "unit": "nM"}, {"measurement": "EC50", "setting": "[5]", "value": 13, "unit": "nM"}, {"measurement": "Emax", "setting": "[5]", "value": 99, "unit": "%"}, {"measurement": "IC50", "setting": "[5]", "value": 12.3, "unit": "nM"}, {"measurement": "Emax", "setting": "[6]", "value": 71, "unit": "%"}, {"measurement": "log EC50", "setting": "[7]", "value": -6.76}, {"measurement": "IC50", "setting": "[8]", "value": 18, "unit": "nM"}, {"measurement": "IC50", "setting": "[9]", "value": 530, "unit": "nM"}]}, {"smiles": "CCCC[C@H](NC(=O)[C@H](N)Cc1cc2ccccc2[nH]1)C(=O)N[C@@H](CC(=O)O)C(=O)N[C@@H](Cc1ccccc1)C(=O)NNC(=O)[C@H](Cc1ccccc1)NC(=O)CNC(=O)[C@@H](C)NC(=O)[C@@H](N)Cc1ccc(O)cc1", "values": [{"measurement": "Emax", "setting": "[5]", "value": 64, "unit": "%"}, {"measurement": "Emax", "setting": "[6]", "value": 82, "unit": "%"}]}, {"smiles": "CCCC[C@H](NC(=O)[C@H](N)Cc1c[nH]c2ccccc12)C(=O)N[C@@H](CC(=O)O)C(=O)N[C@@H](Cc1ccccc1)C(=O)NNC(=O)[C@H](Cc1ccccc1)NC(=O)CNC(=O)[C@@H](C)NC(=O)[C@@H](N)Cc1ccc(O)cc1", "values": [{"measurement": "EC50", "setting": "[10]", "value": 4.6, "unit": "nM"}, {"measurement": "Log IC50", "setting": "[10]", "value": -8.34}, {"measurement": "Ki", "setting": "[4]", "value": 0.5, "unit": "nM"}, {"measurement": "Log IC50", "setting": "[5]", "value": -8.02}, {"measurement": "EC50", "setting": "[7]; cho", "value": 96, "unit": "nM"}, {"measurement": "Log IC50", "setting": "[7]; cho", "value": -8.02}]}, {"smiles": "CCCC[C@@H](NC(=O)[C@H](Cc1cc2ccccc2[nH]1)NC(=O)OC(C)(C)C)C(=O)N[C@H](CC(=O)O)C(=O)N[C@H](Cc1ccccc1)C(=O)NNC(=O)[C@H](Cc1ccccc1)NC(=O)CNC(=O)[C@@H](C)NC(=O)[C@@H](N)Cc1ccc(O)cc1", "values": [{"measurement": "Ki", "setting": "[1]", "value": 8300, "unit": "nM"}, {"measurement": "Ki", "setting": "[2]", "value": "> 10000", "unit": "nM"}, {"measurement": "IC50", "setting": "[3]", "value": 16.2, "unit": "nM"}, {"measurement": "Ki", "setting": "[3]", "value": 6.9, "unit": "nM"}, {"measurement": "IC50", "setting": "[4]", "value": 79.4, "unit": "nM"}, {"measurement": "Ki", "setting": "[4]", "value": 34, "unit": "nM"}, {"measurement": "EC50", "setting": "[5]", "value": 8.4, "unit": "nM"}, {"measurement": "Emax", "setting": "[5]", "value": 93, "unit": "%"}, {"measurement": "IC50", "setting": "[5]", "value": 8.32, "unit": "nM"}, {"measurement": "Emax", "setting": "[6]", "value": 106, "unit": "%"}, {"measurement": "EC50", "setting": "[7]", "value": 1.3, "unit": "nM"}, {"measurement": "log EC50", "setting": "[7]", "value": -8.9}, {"measurement": "IC50", "setting": "[8]", "value": 31, "unit": "nM"}, {"measurement": "IC50", "setting": "[9]", "value": 210, "unit": "nM"}]}, {"smiles": "CCCC[C@H](NC(=O)[C@@H](Cc1cc2ccccc2[nH]1)NC(=O)OC(C)(C)C)C(=O)N[C@@H](CC(=O)O)C(=O)N[C@@H](Cc1ccccc1)C(=O)NNC(=O)[C@H](Cc1ccccc1)NC(=O)CNC(=O)[C@@H](C)NC(=O)[C@@H](N)Cc1ccc(O)cc1", "values": [{"measurement": "Emax", "setting": "[5]", "value": 100, "unit": "%"}, {"measurement": "Emax", "setting": "[6]", "value": 170, "unit": "%"}]}, {"smiles": "CCCC[C@H](NC(=O)[C@@H](Cc1c[nH]c2ccccc12)NC(=O)OC(C)(C)C)C(=O)N[C@@H](CC(=O)O)C(=O)N[C@@H](Cc1ccccc1)C(=O)NNC(=O)[C@H](Cc1ccccc1)NC(=O)CNC(=O)[C@@H](C)NC(=O)[C@@H](N)Cc1ccc(O)cc1", "values": [{"measurement": "EC50", "setting": "[10]", "value": 16, "unit": "nM"}, {"measurement": "Log IC50", "setting": "[10]", "value": -7.8}, {"measurement": "Log IC50", "setting": "[5]", "value": -7.13}, {"measurement": "Log IC50", "setting": "[7]; cho", "value": -6.69}]}]}
